Columns and labels:
Escherichia coli = assay: Antibacterial activity against Escherichia coli by NCCLS method; type: functional, organism-based
How it was run: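 Modified NCCLS broth microdilution. DMSO-dissolved samples serially diluted in 0.9% saline, tested in duplicate, final concentrations starting at 20 μg/mL. Inoculum set to 0.5 McFarland (absorbance 630 nm) and diluted in cation-adjusted Mueller–Hinton broth. Growth, solvent and medium controls on each plate. Read at 530 nm before and after incubation. IC50 from percent growth versus concentration. MIC is lowest concentration with no detectable growth.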

Staphylococcus aureus [1] = assay: Antibacterial activity against Staphylococcus aureus ATCC 29213 by NCCLS method; type: functional, organism-based
How it was run: (§1)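 Broth microdilution (modified NCCLS). Samples in DMSO serially diluted in 0.9% saline, tested in duplicate, highest final concentration 20 μg/mL. Inoculum matched to 0.5 McFarland standard by absorbance at 630 nm, then diluted in cation-adjusted Mueller–Hinton broth. Growth, solvent and medium controls on each plate. Absorbance at 530 nm read before and after incubation. IC50 taken from percent growth versus concentration plot; MIC is lowest concentration with no detectable growth; MBC is lowest concentration killing the organism.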

Staphylococcus aureus [2] = assay: Antibacterial activity against methicillin-resistant Staphylococcus aureus ATCC 33591 by NCCLS method; type: functional, organism-based; how it was run: as §1
[3] = tested on: Mycobacterium intracellulare; assay: Antibacterial activity against Mycobacterium intracellular ATCC 23068 by alamar blue method; type: functional, organism-based
How it was run: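 Modified Alamar blue method (Franzblau). Samples in DMSO serially diluted in 0.9% saline, in duplicate, final concentrations starting at 20 μg/mL. Inoculum adjusted to 0.5 McFarland, then diluted in Middlebrook 7H9 with OADC enrichment plus 5% Alamar blue. Fluorescence read (ex 544/em 590 nm) before and after incubation. IC50 from percent growth versus concentration. MIC is no detectable growth.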

Aspergillus fumigatus = assay: Antifungal activity against Aspergillus fumigatus ATCC 204305 by NCCLS method; type: functional, organism-based
How it was run: (§2)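 Modified NCCLS microdilution for fungi. Samples in DMSO serially diluted with 0.9% saline, in duplicate, final concentrations from 20 μg/mL down. Inocula matched to 0.5 McFarland (630 nm) and diluted in Sabouraud dextrose broth. Growth, solvent and medium controls included. OD 530 nm read before and after incubation. IC50 from percent growth curve. MIC is no detectable growth. MFC is lowest concentration killing the organism.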

Candida albicans = assay: Antifungal activity against Candida albicans ATCC 90028 by NCCLS method; type: functional, organism-based; how it was run: as §2
Cryptococcus neoformans = assay: Antifungal activity against Cryptococcus neoformans ATCC 90113 by NCCLS method; type: functional, organism-based; how it was run: as §2
[4] = Cytotoxicity against african green monkey Vero cell after 48 hrs by neutral red uptake assay; type: cell-based; conditions: chlorocebus sabaeus, Vero cells; read-out: TC50
How it was run: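 VERO kidney fibroblasts seeded at 25,000 cells/well and incubated 24 h. Compounds added, highest concentration 10 μg/mL, then 48 h further incubation. Viable cells measured by neutral red assay. IC50 taken from growth-inhibition dose curves. Doxorubicin as positive control, DMSO as vehicle control.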

For `CCc1ccc(N(CCCCCC2CCCCC2)c2ccc[n+](C)c2)cc1.[I-]`, the IC50 (Escherichia coli) was 4 mg/L, the MBC (Escherichia coli) was 20 mg/L and the MIC (Escherichia coli) was 20 mg/L. The IC50 (Staphylococcus aureus [1]) was 0.2 mg/L, the MBC (Staphylococcus aureus [1]) was 5 mg/L and the MIC (Staphylococcus aureus [1]) was 3 mg/L. For the same compound, the IC50 (Staphylococcus aureus [2]) was 0.7 mg/L, the MBC (Staphylococcus aureus [2]) was 2.5 mg/L and the MIC (Staphylococcus aureus [2]) was 1.3 mg/L. The IC50 [3] was 0.6 mg/L, the MBC [3] was 5 mg/L and the MIC [3] was 1.3 mg/L.

With `C[n+]1cccc(N(CCCCCC2CCCCC2)c2cccc(C(F)(F)F)c2)c1.[I-]` the IC50 (Escherichia coli) was 4.5 mg/L, the MBC (Escherichia coli) was > 20 mg/L and the MIC (Escherichia coli) was > 20 mg/L. For the same compound, the IC50 (Staphylococcus aureus [2]) was 1.5 mg/L, the MBC (Staphylococcus aureus [2]) was 5 mg/L and the MIC (Staphylococcus aureus [2]) was 2.5 mg/L. For the same compound, the IC50 [3] was 2 mg/L, the MBC [3] was 2.5 mg/L and the MIC [3] was 2.5 mg/L.

For `Cc1ccc2c(c1)c1c(ccc[n+]1C)n2CCCCCC1CCCCC1.[I-]`, the IC50 (Aspergillus fumigatus) was 17 mg/L, the MFC (Aspergillus fumigatus) was > 20 mg/L and the MIC (Aspergillus fumigatus) was 20 mg/L. For the same compound, the IC50 (Candida albicans) was 2.9 mg/L, the MFC (Candida albicans) was 20 mg/L and the MIC (Candida albicans) was 5 mg/L. For the same compound, the IC50 (Escherichia coli) was 5.6 mg/L, the MBC (Escherichia coli) was > 20 mg/L and the MIC (Escherichia coli) was > 20 mg/L. It also gave an IC50 (Cryptococcus neoformans) of 1.3 mg/L, an MFC (Cryptococcus neoformans) of 2.5 mg/L and an MIC (Cryptococcus neoformans) of 2.5 mg/L. The CC50 at 48 h [4] was > 10 mg/L, the IC50 (Staphylococcus aureus [1]) was 0.4 mg/L and the MBC (Staphylococcus aureus [1]) was 10 mg/L. It also gave an MIC (Staphylococcus aureus [1]) of 0.6 mg/L, an IC50 (Staphylococcus aureus [2]) of 1.6 mg/L and an MBC (Staphylococcus aureus [2]) of 10 mg/L. It also gave an MIC (Staphylococcus aureus [2]) of 5 mg/L, an IC50 [3] of 1.5 mg/L and an MBC [3] of 5 mg/L. It also gave an MIC [3] of 2.5 mg/L.

`CSc1ccc(N(CCCCCC2CCCCC2)c2ccc[n+](C)c2)cc1.[I-]` showed an MFC (Aspergillus fumigatus) of 10 mg/L, an MIC (Aspergillus fumigatus) of 10 mg/L and an IC50 (Escherichia coli) of 5.2 mg/L. The MBC (Escherichia coli) was 20 mg/L, the MIC (Escherichia coli) was 20 mg/L and the CC50 at 48 h [4] was > 10 mg/L. For the same compound, the IC50 (Staphylococcus aureus [1]) was 0.3 mg/L, the MBC (Staphylococcus aureus [1]) was 5 mg/L and the MIC (Staphylococcus aureus [1]) was 0.6 mg/L. For the same compound, the IC50 (Staphylococcus aureus [2]) was 1 mg/L, the MBC (Staphylococcus aureus [2]) was 2.5 mg/L and the MIC (Staphylococcus aureus [2]) was 2.5 mg/L. The IC50 [3] was 1 mg/L, the MBC [3] was 5 mg/L and the MIC [3] was 1.3 mg/L.

With `C[n+]1c2ccccc2cc2[nH]c3ccccc3c21.[I-]` [CRYPTOLEPTINE IODIDE] the MIC (Candida albicans) was > 250 mg/L, the MIC (Cryptococcus neoformans) was 12.5 mg/L and the CC50 at 48 h [4] was 3.2 mg/L. For the same compound, the IC50 (Staphylococcus aureus [1]) was 10 mg/L and the IC50 (Staphylococcus aureus [2]) was 20 mg/L.

`C[n+]1cccc2c1c1cc(Cl)ccc1n2CCCCCC1CCCCC1.[I-]` showed an IC50 (Aspergillus fumigatus) of 16 mg/L, an MFC (Aspergillus fumigatus) of 20 mg/L and an MIC (Aspergillus fumigatus) of 20 mg/L. It also gave an IC50 (Candida albicans) of 2 mg/L, an MFC (Candida albicans) of 5 mg/L and an MIC (Candida albicans) of 5 mg/L. The IC50 (Escherichia coli) was 5.9 mg/L, the MBC (Escherichia coli) was > 20 mg/L and the MIC (Escherichia coli) was > 20 mg/L. For the same compound, the IC50 (Cryptococcus neoformans) was 0.4 mg/L, the MFC (Cryptococcus neoformans) was 0.6 mg/L and the MIC (Cryptococcus neoformans) was 0.6 mg/L. The CC50 at 48 h [4] was > 10 mg/L, the IC50 (Staphylococcus aureus [1]) was 0.5 mg/L and the MBC (Staphylococcus aureus [1]) was 10 mg/L. For the same compound, the MIC (Staphylococcus aureus [1]) was 1.3 mg/L, the IC50 (Staphylococcus aureus [2]) was 1.3 mg/L and the MBC (Staphylococcus aureus [2]) was 10 mg/L. The MIC (Staphylococcus aureus [2]) was 2.5 mg/L, the IC50 [3] was 0.7 mg/L and the MBC [3] was 2.5 mg/L. The MIC [3] was 1.3 mg/L.

For `C[n+]1cccc(N(CCCCCC2CCCCC2)c2ccccc2Cl)c1.[I-]`, the MFC (Aspergillus fumigatus) was > 20 mg/L, the MIC (Aspergillus fumigatus) was > 20 mg/L and the IC50 (Escherichia coli) was 7.6 mg/L. For the same compound, the MBC (Escherichia coli) was > 20 mg/L, the MIC (Escherichia coli) was > 20 mg/L and the IC50 (Staphylococcus aureus [1]) was 0.3 mg/L. It also gave an MBC (Staphylococcus aureus [1]) of 10 mg/L, an MIC (Staphylococcus aureus [1]) of 0.6 mg/L and an IC50 (Staphylococcus aureus [2]) of 1.1 mg/L. The MBC (Staphylococcus aureus [2]) was 10 mg/L, the MIC (Staphylococcus aureus [2]) was 2.5 mg/L and the IC50 [3] was 2.1 mg/L. For the same compound, the MBC [3] was 5 mg/L and the MIC [3] was 2.5 mg/L.

In the case of `C[n+]1cccc2c1c1ccccc1n2CCCCCC1CCCCC1.[I-]`, the IC50 (Aspergillus fumigatus) is reported as 0.45 mg/L, the MFC (Aspergillus fumigatus) is reported as 5 mg/L and the MIC (Aspergillus fumigatus) is reported as 0.63 mg/L. For the same compound, the IC50 (Candida albicans) was 3 mg/L, the MFC (Candida albicans) was > 20 mg/L and the MIC (Candida albicans) was 5 mg/L. For the same compound, the IC50 (Escherichia coli) was 5 mg/L, the MBC (Escherichia coli) was > 20 mg/L and the MIC (Escherichia coli) was > 20 mg/L. For the same compound, the IC50 (Cryptococcus neoformans) was 0.45 mg/L, the MFC (Cryptococcus neoformans) was 5 mg/L and the MIC (Cryptococcus neoformans) was 0.63 mg/L. It also gave a CC50 at 48 h [4] of 7.5 mg/L, an IC50 (Staphylococcus aureus [2]) of 1.5 mg/L and an MBC (Staphylococcus aureus [2]) of 5 mg/L. It also gave an MIC (Staphylococcus aureus [2]) of 2.5 mg/L, an IC50 [3] of 0.55 mg/L and an MBC [3] of 2.5 mg/L. For the same compound, the MIC [3] was 1.3 mg/L.

In the case of `C[n+]1cccc2c1c1cc(F)ccc1n2CCCCCC1CCCCC1.[I-]`, the IC50 (Aspergillus fumigatus) is reported as 12 mg/L, the MFC (Aspergillus fumigatus) is reported as > 20 mg/L and the MIC (Aspergillus fumigatus) is reported as 20 mg/L. It also gave an IC50 (Candida albicans) of 6.5 mg/L, an MFC (Candida albicans) of 20 mg/L and an MIC (Candida albicans) of 20 mg/L. The IC50 (Escherichia coli) was 13 mg/L, the MBC (Escherichia coli) was > 20 mg/L and the MIC (Escherichia coli) was > 20 mg/L. The IC50 (Cryptococcus neoformans) was 0.6 mg/L, the MFC (Cryptococcus neoformans) was 1.3 mg/L and the MIC (Cryptococcus neoformans) was 1.3 mg/L. The CC50 at 48 h [4] was > 10 mg/L, the IC50 (Staphylococcus aureus [1]) was 0.7 mg/L and the MBC (Staphylococcus aureus [1]) was 20 mg/L. It also gave an MIC (Staphylococcus aureus [1]) of 1.3 mg/L, an IC50 (Staphylococcus aureus [2]) of 2.8 mg/L and an MBC (Staphylococcus aureus [2]) of 20 mg/L. The MIC (Staphylococcus aureus [2]) was 5 mg/L, the IC50 [3] was 1.2 mg/L and the MBC [3] was 5 mg/L. For the same compound, the MIC [3] was 2.5 mg/L.

With `C[n+]1cccc(N(CCCCCC2CCCCC2)c2ccccc2)c1.[I-]` the IC50 (Aspergillus fumigatus) was 20 mg/L, the MFC (Aspergillus fumigatus) was > 20 mg/L and the MIC (Aspergillus fumigatus) was > 20 mg/L. The MFC (Candida albicans) was > 20 mg/L, the IC50 (Escherichia coli) was 7.6 mg/L and the MBC (Escherichia coli) was > 20 mg/L. The MIC (Escherichia coli) was > 20 mg/L, the CC50 at 48 h [4] was > 10 mg/L and the IC50 (Staphylococcus aureus [1]) was 0.7 mg/L. For the same compound, the MBC (Staphylococcus aureus [1]) was 10 mg/L, the MIC (Staphylococcus aureus [1]) was 1.3 mg/L and the IC50 (Staphylococcus aureus [2]) was 3.4 mg/L. The MBC (Staphylococcus aureus [2]) was 20 mg/L, the MIC (Staphylococcus aureus [2]) was 10 mg/L and the IC50 [3] was 2.1 mg/L. It also gave an MBC [3] of 2.5 mg/L and an MIC [3] of 2.5 mg/L.

— ChEMBL document CHEMBL1781968, “δ-Carbolines and their ring-opened analogs: synthesis and evaluation against fungal and bacterial opportunistic pathogens” (Eur J Med Chem, 2011)
